Assay results from ChEMBL document CHEMBL1134836, “Design, synthesis, and biological evaluation of a series of lavendustin A analogues that inhibit EGFR and Syk tyrosine kinases, as well as tubulin polymerization” (J Med Chem, 2001).

How the values were obtained:
UACC-62 = test: In vitro cytotoxicity against human melanoma UACC-62 cells.; type: functional
DU-145 = test: In vitro cytotoxicity against human prostate DU-145 cells.; type: functional
[1] = biological target: Tyrosine-protein kinase SYK (Homo sapiens, UniProt P43405); test: In vitro inhibition of Syk protein tyrosine kinase; type: functional
How it was run: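 Full-length GST-Syk from baculovirus-infected Sf9 cell lysates, held on glutathione-agarose. Stopped with 10 mM EDTA, beads washed, read by scintillation counting. IC50 determined graphically against DMSO control.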

Tubulin beta chain = Tubulin beta chain (Bos taurus, UniProt Q6B856); test: Inhibition of bovine tubulin polymerization
Sequence of Tubulin beta chain (Q6B856 whole entry): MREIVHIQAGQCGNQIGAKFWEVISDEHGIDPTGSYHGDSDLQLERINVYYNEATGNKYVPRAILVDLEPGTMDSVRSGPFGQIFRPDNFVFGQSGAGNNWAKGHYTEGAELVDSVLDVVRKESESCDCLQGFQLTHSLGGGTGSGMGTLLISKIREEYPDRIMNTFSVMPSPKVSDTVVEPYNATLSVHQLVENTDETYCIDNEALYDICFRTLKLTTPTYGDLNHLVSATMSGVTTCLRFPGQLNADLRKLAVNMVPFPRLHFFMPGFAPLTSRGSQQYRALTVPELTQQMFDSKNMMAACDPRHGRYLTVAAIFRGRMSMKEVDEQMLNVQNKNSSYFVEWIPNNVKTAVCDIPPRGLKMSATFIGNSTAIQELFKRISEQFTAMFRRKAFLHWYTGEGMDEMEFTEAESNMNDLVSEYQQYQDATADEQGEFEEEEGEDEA
How it was run: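 Electrophoretically homogeneous bovine brain tubulin. Polymerization followed spectrophotometrically with a temperature jump from 2-4 °C to 30 °C.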

SN12C = test: In vitro cytotoxicity against human renal SN12C cells.; type: functional
MDA-MB-435 = test: In vitro cytotoxicity against human breast MDA-MB-435 cells.; type: functional
[2] = biological target: Epidermal growth factor receptor (Mus musculus, UniProt Q01279); test: Inhibition of epidermal growth factor receptor phosphorylation in BaF3 mouse lymphoid cells.; type: cell-based
Sequence of Epidermal growth factor receptor (Q01279 whole entry): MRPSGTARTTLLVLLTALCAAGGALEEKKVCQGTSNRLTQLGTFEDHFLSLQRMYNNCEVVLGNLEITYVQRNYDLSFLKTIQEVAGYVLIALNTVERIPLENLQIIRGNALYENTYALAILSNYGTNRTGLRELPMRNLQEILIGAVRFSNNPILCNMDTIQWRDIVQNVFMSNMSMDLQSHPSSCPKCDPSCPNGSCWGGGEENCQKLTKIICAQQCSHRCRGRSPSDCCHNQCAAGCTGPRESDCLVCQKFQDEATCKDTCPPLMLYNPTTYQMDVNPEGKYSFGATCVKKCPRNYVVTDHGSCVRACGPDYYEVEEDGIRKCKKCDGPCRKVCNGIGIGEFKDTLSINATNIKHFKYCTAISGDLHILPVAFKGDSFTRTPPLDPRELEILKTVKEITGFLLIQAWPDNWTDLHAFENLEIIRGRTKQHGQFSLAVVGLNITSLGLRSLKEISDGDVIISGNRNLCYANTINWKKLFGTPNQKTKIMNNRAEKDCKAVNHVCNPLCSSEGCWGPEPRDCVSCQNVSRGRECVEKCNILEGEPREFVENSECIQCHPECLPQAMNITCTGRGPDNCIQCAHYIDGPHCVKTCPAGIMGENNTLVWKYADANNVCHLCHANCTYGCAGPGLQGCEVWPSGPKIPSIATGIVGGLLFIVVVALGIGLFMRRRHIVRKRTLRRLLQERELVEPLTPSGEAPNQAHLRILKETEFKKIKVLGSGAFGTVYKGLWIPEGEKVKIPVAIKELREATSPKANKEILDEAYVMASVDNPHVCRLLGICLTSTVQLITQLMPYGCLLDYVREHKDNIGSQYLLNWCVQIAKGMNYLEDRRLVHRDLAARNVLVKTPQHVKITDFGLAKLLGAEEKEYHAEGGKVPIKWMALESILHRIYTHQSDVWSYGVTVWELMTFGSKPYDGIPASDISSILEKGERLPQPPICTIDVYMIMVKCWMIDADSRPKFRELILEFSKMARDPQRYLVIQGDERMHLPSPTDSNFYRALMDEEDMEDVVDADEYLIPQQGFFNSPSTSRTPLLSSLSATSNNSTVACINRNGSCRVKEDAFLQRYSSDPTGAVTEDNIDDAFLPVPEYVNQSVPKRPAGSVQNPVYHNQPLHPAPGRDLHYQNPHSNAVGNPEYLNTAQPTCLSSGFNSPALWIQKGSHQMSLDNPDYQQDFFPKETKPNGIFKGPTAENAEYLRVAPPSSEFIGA
How it was run: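 BaF3/EGFR cells serum-starved 24 h, then about 10^7 cells/mL treated 2 h at 37 °C with inhibitor at 3-5 concentrations. Chilled 20 min, then given EGF 100 ng/mL for 7 min on ice. Lysates precipitated on concanavalin A beads, run on SDS/PAGE, and immunoblotted with antiphosphotyrosine using ECL detection.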

MCF7 = test: Inhibition of DNA synthesis in MCF-7 cells.; type: functional, cell-based; details: Homo sapiens
How it was run: (§1)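 Cells seeded at 10^5/well and grown 24 h at 37 °C, then given inhibitor in DMSO at 3-5 concentrations, 3-4 wells each, for 48 h. [3H]thymidine pulse for 2 h. TCA-precipitated label solubilized in perchloric acid and counted.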

HCT-116 = test: In vitro cytotoxicity against human colon HCT116 cell culture.; type: functional
Cancer cell lines = test: Mean graph mid point (MGM) for growth inhibition of all human cancer cell lines successfully tested; type: functional
CCRF-CEM = test: Cytotoxic effect on human leukemia CCRF-CEM cells; type: functional
HOP-62 = test: In vitro cytotoxicity against human lung HOP-62 cells.; type: functional
MCF-10A = test: Inhibition of DNA synthesis in MCF-10A cells.; type: functional, cell-based; details: Homo sapiens; how it was run: as §1
OVCAR-3 = test: In vitro cytotoxicity against human ovarian OVCAR-3 cells.; type: functional
SF-539 = test: In vitro cytotoxicity against human CNS SF-539 cells.; type: functional
[3] = biological target: Tubulin beta chain (Bos taurus) (UniProt Q6B856); test: Percentage inhibition of binding of [3H]colchicine to tubulin at 50 uM
Sequence of Tubulin beta chain (Bos taurus) (Q6B856 whole entry): as the sequence (Q6B856 whole entry) above

[4] = biological target: Tubulin beta chain (Bos taurus) (UniProt Q6B856); details: 5 uM
cancer cell lines (55) = test: Mean graph midpoint (MGM) for growth inhibition of all human cancer cell lines (55); type: functional

SMILES	GI50 (UACC-62) [µM]	GI50 (DU-145) [µM]	IC50 [1] [µM]	IC50 (Tubulin beta chain) [µM]	GI50 (SN12C) [µM]	GI50 (MDA-MB-435) [µM]	IC50 [2] [µM]	IC50 (MCF7) [µM]	GI50 (HCT-116) [µM]	MGM (Cancer cell lines) [µM]	GI50 (CCRF-CEM) [µM]	GI50 (HOP-62) [µM]	IC50 (MCF-10A) [µM]	GI50 (OVCAR-3) [µM]	GI50 (SF-539) [µM]	Inhibition [3] [%]	Inhibition [4] [%]	MGM (cancer cell lines (55)) [µM]
O=C(NCCc1ccccc1)c1ccc(NCc2cc(O)ccc2O)cc1	9.4	14	5	4.9	7.4	5.1	> 200	3	7.4	6.4	0.59	13	7	2.7	8.5	–	–	–
O=C(NC1CCc2ccccc2C1)c1cc(NCc2cc(O)ccc2O)ccc1O (stereo unspecified)	14	17	8	5.3	18	9.2	4	10	16	11.2	1.4	17	6	7.9	2.7	–	–	–
O=C(NCc1ccccc1)c1cc(NCc2cc(O)ccc2O)ccc1O	15	16	25	3.2	12	30	8	17	17	15.5	3.2	23	17	21	21	–	–	–
CCCCCCNC(=O)c1cc(NCc2cc(O)ccc2O)ccc1O	12	15	–	3.6	6.1	15	14	11	17	8.7	0.56	19	14	4	2.3	45	–	–
O=C(NCCc1ccc(Br)cc1)c1cc(NCc2cc(O)ccc2O)ccc1O	8.6	16	45	4.2	6.3	10	35	7	7.6	7.6	–	18	6	4.2	15.8	–	–	–
O=C(NCCc1ccc(Cl)cc1)c1cc(NCc2cc(O)ccc2O)ccc1O	13	16	25	3.2	9.8	20	46	13	15	10	1.6	17	9	5.9	8.4	–	–	–
O=C(NCCc1ccc(O)cc1)c1cc(NCc2cc(O)ccc2O)ccc1O	18	17	5	4.5	19	23	300	16	16	20.4	–	2.5	15	62	2.5	–	–	–
COc1ccc(/C=C\c2cc(OC)c(OC)c(OC)c2)cc1O	–	–	–	–	–	–	–	–	–	–	–	–	–	–	–	–	98	–
O=C(NCCc1ccc(F)cc1)c1cc(NCc2cc(O)ccc2O)ccc1O	7.8	18	5	4	7.7	13	4	12	9.2	0.35	0.29	12	10	11	9.2	38	–	–
O=C(NCCN1CCOCC1)c1cc(NCc2cc(O)ccc2O)ccc1O	17	17	1.5	2.1	22	13	> 50	14	20	19.5	1.8	–	16	87	19	34	–	–
O=C(NCCCc1ccccc1)c1cc(NCc2cc(O)ccc2O)ccc1O	14	8.4	28	5	15	18	1	2	24	13.2	2.4	22	2	6.5	16	–	–	–
O=C(NCCc1ccccc1)c1cc(NCc2cc(O)ccc2O)ccc1O	14	16	5	3.6	18	19	10	9	18	14.8	2.7	20	11	7.7	17	–	–	–
CC(C)CCCC(C)[C@H]1CC[C@H]2[C@@H]3CCC4C[C@@H](NC(=O)c5cc(NCc6cc(O)ccc6O)ccc5O)CC[C@]4(C)[C@H]3CC[C@]12C (stereo partly specified)	–	–	–	> 40	–	–	–	> 50	–	–	–	–	–	–	–	–	–	>100
COc1ccc(CCNC(=O)c2cc(NCc3cc(O)ccc3O)ccc2O)cc1	14	21	50	4.2	72	16	> 100	14	23	15.4	3.2	12	11	5.5	16	–	–	–
CCCCCCCCCCCCNC(=O)c1cc(NCc2cc(O)ccc2O)ccc1O	3.2	11	50	> 40	2.6	3.2	35	1	2.1	2.7	0.34	3.8	3	1.9	20	–	–	–
O=C(NCCc1ccccc1)c1cccc(NCc2cc(O)ccc2O)c1	13	17	> 100	6.9	13	15	500	5	16	12.1	4.4	3.8	6	2.8	15	–	–	–
O=C(NCCc1ccccn1)c1cc(NCc2cc(O)ccc2O)ccc1O	17	17	–	3.6	19	13	15	11	17	16	1	20	7	17	29	–	–	–
O=C(NCc1ccccc1)c1ccc(NCc2cc(O)ccc2O)cc1	12	15	18	–	9.7	12	> 100	16	10	8.8	2.7	20	34	6.8	9.7	–	–	–
O=C(NCCCc1ccccc1)c1ccc(NCc2cc(O)ccc2O)cc1	7.9	13	35	5.7	3.2	5.8	33	0.4	6.4	5.3	0.83	16	3	3	3.4	–	–	–
